# In the library only some 2.9% were active in any assay of this set; here they are far more common.
# SENP7 inh: SENP7 protease inhibitors, primary screen, biochemical, luminescence, uHTS; Sentrin-specific protease 7 (Homo sapiens), Q9BQF6; recombinant SENP7, Z-RLRGG-aminoluciferin luminescence, 40 min; inhibition, % at 5 µM; 1.5% of 330,000 active;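 active = inhibition above about 50% at the single test dose, limit read from the data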;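 also: plate controls were DMSO with enzyme for no effect and no enzyme buffer wells for full effect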
# HSP90 inh: HSP90 inhibitors, primary screen, cell lysate, luminescence; Heat shock protein HSP 90 (rabbit reticulocyte lysate; luciferase refolding); Rabbit reticulocyte lysate, luciferase refolding luminescence, 3 h; inhibition, % at 5.6 µM; 0.91% of 290,000 active; AID 1789, 2009;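 active = inhibition above the screen-wide mean plus 3 SD, computed separately per campaign, cut at about 16% in these data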;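 also: 0% = DMSO wells and 100% = 60 µM geldanamycin wells; inhibitors lower the luminescence because luciferase stays unfolded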
# SENP8 block-1: human SENP8 protease inhibitors, primary screen, biochemical, fluorescence, Nedd8 protein substrate, uHTS; Sentrin-specific protease 8 (Homo sapiens), Q96LD8; recombinant SENP8; inhibition, % at 20 µM; 0.64% of 360,000 active; AID 602440, 2012; in the data active = inhibition mostly above about 40%, no sharp cut-off; inactive = mostly below about 27%
# Target sequence (Q96LD8 whole entry, looked up): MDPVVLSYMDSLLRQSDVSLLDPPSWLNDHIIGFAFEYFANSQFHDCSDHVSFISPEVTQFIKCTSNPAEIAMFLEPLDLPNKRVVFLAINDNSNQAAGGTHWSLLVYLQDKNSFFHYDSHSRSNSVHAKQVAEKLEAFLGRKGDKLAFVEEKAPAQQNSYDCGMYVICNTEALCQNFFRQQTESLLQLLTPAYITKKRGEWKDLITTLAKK
# SENP8 block-2: SENP8 protease inhibitors, primary screen, biochemical, luminescence. 1.2% of 330,000 active. inhibition, % at 10 µM. purified SENP8, Z-RLRGG-aminoluciferin cleavage. AID 2540, 2010. Sentrin-specific protease 8 (Homo sapiens), Q96LD8; in the data active = inhibition above about 50%
# SENP1 FRET inh: human SENP1 catalytic domain inhibitors, primary screen, biochemical, FRET, uHTS; 0.21% of 360,000 active; inhibition, % at 10 µM; Sentrin-specific protease 1 (Homo sapiens), Q9P0U3; recombinant SENP1 catalytic domain, CyPet-SUMO1-YPet FRET cleavage;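 active = inhibition at least 30% at 10 µM, raw YFP signal under a set limit, fluorescence ratio 0.5 to 1.5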;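 also: 0% = enzyme with DMSO and 100% = no enzyme wells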
# Target sequence (Q9P0U3 419-644 limits assumed): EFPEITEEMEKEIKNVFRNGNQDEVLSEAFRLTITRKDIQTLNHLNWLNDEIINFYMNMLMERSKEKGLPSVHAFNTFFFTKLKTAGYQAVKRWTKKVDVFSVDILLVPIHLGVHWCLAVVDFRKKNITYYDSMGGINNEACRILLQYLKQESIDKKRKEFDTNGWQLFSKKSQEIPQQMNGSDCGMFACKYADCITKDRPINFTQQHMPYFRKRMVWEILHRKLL
#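 System: Recombinant human SENP1 catalytic domain, His6-tagged | Incubation: Enzyme reaction for 50 min at room temperature, dark | Medium: Tris pH 8 with BME, BSA, NP40 and catalase | Also added: 25 nM SUMO1 FRET substrate | Compound: 10 µM single point, 0.5% DMSO | Measured by: FRET fluorescence in CFP and YFP emission channels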
# SENP6 inh: SENP6 protease inhibitors, primary screen, biochemical, luminescence, uHTS | Recombinant SENP6 catalytic domain, aminoluciferin luminescence | Sentrin-specific protease 6 (Homo sapiens), Q9GZR1 | 1.8% of 330,000 active | inhibition, % at 10 µM | AID 2599, 2010;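 active = inhibition above about 50% at the single tested dose, limit read from the data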;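 also: plate controls were DMSO wells with enzyme for no effect and DMSO wells lacking enzyme for full effect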
# SENP8 conf: SENP8 protease inhibitors, retest, confirmation, biochemical, luminescence, single concentration; shares compounds with SENP7 inh; Recombinant SENP8, Z-RLRGG-aminoluciferin luminescence, 60 min; inhibition, % at 12.5 µM; 40% of 6,200 active; AID 488912, 2010;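 active = mean inhibition across replicates above about 50%, limit read from the data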
# SENP6 confirm: SENP6 protease inhibitors, confirmation, biochemical, luminescence, single concentration; recombinant SENP6, Z-RLRGG-aminoluciferin luminescence; inhibition, % at 12.5 µM; 58% of 6,200 active; shares compounds with SENP7 inh
# SENP7 conf: SENP7 protease inhibitors, retest, confirmation, biochemical, luminescence, single concentration; shares compounds with SENP7 inh; AID 488917, 2010; 69% of 6,200 active; recombinant SENP7, Z-RLRGG-aminoluciferin luminescence, 40 min; inhibition, % at 12.5 µM
# Casp3 SENP sel: caspase-3 protease inhibitors, confirmation, selectivity assay for SENP inhibitor project, biochemical, single concentration | shares compounds with SENP7 inh | purified caspase-3, Z-DEVD-aminoluciferin luminescence, 60 min | inhibition, % at 12.5 µM | 60% of 6,200 active;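 active = mean inhibition above about 50%, limit read from the data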;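 also: plate controls were enzyme with DMSO for no effect and wells without caspase-3 for full effect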
# Target sequence (P42574 28-227 limits assumed): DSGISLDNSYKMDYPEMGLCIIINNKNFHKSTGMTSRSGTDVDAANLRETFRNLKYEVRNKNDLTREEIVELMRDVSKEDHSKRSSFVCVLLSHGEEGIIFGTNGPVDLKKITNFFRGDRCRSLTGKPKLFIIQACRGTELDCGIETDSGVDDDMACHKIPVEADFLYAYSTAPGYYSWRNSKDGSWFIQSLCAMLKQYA
# Luc interf: interferes with luciferase luminescence in SENP counter-screen | AID 488919 | shares compounds with SENP7 inh | 39% of 6,200 active | Pre-incubated SENP8/Z-RLRGG-aminoluciferin, luciferase luminescence interference | inhibition, % at 12.5 µM;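 active = mean inhibition above about 50% when retested at one dose, limit read from the data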;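 also: plate controls were DMSO wells with completed reaction for no effect and substrate without enzyme for full effect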
# The depositor's hits bear a star; i = inactive; x = not tested or not shown.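 The calls were made as follows, unless noted: active = mean inhibition above about 50% in the one-dose retest (limit read from the data); inactive = the rest.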
SMILES,SENP7 inh,HSP90 inh,SENP8 block-1,SENP8 block-2,SENP1 FRET inh,SENP6 inh,SENP8 conf,SENP6 confirm,SENP7 conf,Casp3 SENP sel,Luc interf
Cc1ccnc(NC(=O)c2ccc(Br)s2)c1,92*,5,10,82*,1,88*,86*,87*,98*,91*,88*
Cc1ccc(C(=O)Nc2ccc([N+](=O)[O-])cn2)o1,19,-4,17,12,-2,53*,35,29,72*,77*,24
COc1nc(C)ccc1-c1noc(-c2ccccn2)n1,53*,12,2,23,0,48,45,51*,86*,83*,25
N#Cc1c(N)n(CCNC(=O)c2ccc(Cl)cc2)c2nc3ccccc3nc12,41,4,i,42,-18,70*,4,6,5,2,-5
CNc1ccc2ncc(-c3ccccc3C(C)=O)n2n1,x,x,-124,x,-3,x,x,x,x,x,x
CC(C)(C)OC(=O)N1CCC(C(=O)Nc2cccc(C(=O)NCCCc3ccccc3)c2)CC1,x,x,-11,x,0,x,x,x,x,x,x
c1ccc(-c2cnc(-c3ccccc3)nc2)cc1,90*,-5,3,62*,1,73*,11,17,7,9,8
Brc1ccc(-c2nc(-c3ccncc3)no2)cc1,73*,-2,22,13,1,7,-9,-2,19,23,-1
O=C(Nc1cccc([N+](=O)[O-])c1)c1[nH]ncc1Cl,81*,-1,14,74*,4,81*,67*,61*,91*,77*,54*
Cc1ccc(C(=O)Nc2nccs2)cc1,41,6,-258,20,-2,-8,x,x,x,x,x
C(=N\Nc1nc(-c2ccccc2)cs1)/c1ccco1,47,3,-18,54*,-6,72*,65*,66*,87*,37,58*
COC(=O)c1cccc(CC2(C)C(=O)Nc3ccc(OC(F)(F)F)cc32)c1 (stereo not drawn),x,x,12,x,-1,x,x,x,x,x,x
O=C1NC(Cc2ccccc2)c2nc3ccc(Cl)cc3c(=O)n2-c2ccccc21 (stereo not drawn),0,x,x,-5,x,-7,x,x,x,x,x
COc1ccccc1N=c1oc2cc(O)ccc2cc1C(N)=O,0,8,-285,50,-23,91*,99*,100*,101*,99*,92*
CCCCn1c(N)c(N(CC)C(=O)c2cnc(C)cn2)c(=O)[nH]c1=O,3,x,8,4,0,1,x,x,x,x,x
O=C(O)Cc1sc(N/N=C\c2ccncc2)nc1-c1ccccc1,-6,0,-21,-3,71,-10,x,x,x,x,x
COc1ccc2[nH]c3c(NCCCOC(C)C)ncnc3c2c1,96*,-4,-267,90*,-3,93*,90*,93*,101*,96*,93*
COc1ccc(-n2nc3ccc(N)cc3n2)cc1Cl,59*,11,-307,88*,-25,86*,40,81*,95*,57*,46
O=c1oc2ccccc2cc1-c1cn2cccnc2n1,47,1,-349,36,-13,58*,46,47,82*,82*,31
COc1ccc(C(=O)NC(C)c2ccc(-n3ccnc3)cc2)cc1[N+](=O)[O-] (stereo not drawn),0,3,13,0,3,-14,x,x,x,x,x
OC(c1ccccc1)c1nc(-c2ccc(Cl)cc2)cs1 (stereo not drawn),x,x,4,x,4,x,x,x,x,x,x
COCCN(C(=O)COC(=O)c1ccc(Br)o1)c1c(N)n(Cc2ccccc2)c(=O)[nH]c1=O,x,x,12,x,0,x,x,x,x,x,x
O=C(CSc1ccc(-c2ccccn2)nn1)Nc1ccc(F)c(F)c1,1,0,-14,-4,-1,-5,x,x,x,x,x
Nc1ccc2nc(-c3cc(Cl)c(N)c(Cl)c3)[nH]c2c1,77*,-5,-329,64*,-32,87*,-20,73*,94*,82*,76*
CCc1sc(C(=O)N2CCc3ccccc32)cc1C,97*,2,8,93*,2,96*,96*,97*,102*,95*,86*
SMILES,SENP7 inh,HSP90 inh,SENP8 block-1,SENP8 block-2,SENP1 FRET inh,SENP6 inh,SENP8 conf,SENP6 confirm,SENP7 conf,Casp3 SENP sel,Luc interf
C=CCC[C@H](CCCCC)OC(=O)/C=C/[C@@H](O)[C@H](O)C[C@@H](O)CC=C,x,x,15,x,1,x,x,x,x,x,x
Cc1noc(NS(=O)(=O)c2ccc(NC(=O)c3cnc4scc(C)n4c3=O)cc2)c1C,18,-5,-20,46,-2,67*,39,38,69*,82*,49
O=C(Nc1ccc(C(=O)N2CCCCC2)cc1)C1=CSCCO1,81*,8,4,68*,1,79*,78*,74*,91*,91*,77*
CCOc1ccc(-c2nnc(-c3ccc(OC)cc3)o2)cc1,-12,0,-432,-18,0,-4,x,x,x,x,x
COc1cccc(C(=O)COC(=O)c2cccs2)c1,86*,3,8,77*,3,84*,1,81*,97*,84*,82*
Cc1cc(C(=O)Nc2ccc3ccccc3c2)c(C)o1,69*,5,-20,73*,-1,84*,84*,84*,96*,66*,68*
CCN(CC)C(=O)c1[nH]cnc1C(=O)NCc1ccccc1,-10,x,6,-11,-2,-22,x,x,x,x,x
Nc1nnc(-c2ccc(Cl)cc2Cl)s1,5,-3,-170,2,0,13,x,x,x,x,x
